The values that follow come from ChEMBL document CHEMBL4819012, “Discovery of novel 2-aryl-3-sulfonamido-pyridines (HoAns) as microtubule polymerization inhibitors with potent antitumor activities” (Eur J Med Chem, 2021).

The source made the active and inactive calls. The rule behind the calls is not given here.

Series [1] concerns RKO. Briefly: Induction of cell cycle arrest in human RKO cells assessed as accumulation of cells in G1 phase at 0.5 uM measured after 24 hrs by PI staining based flow cytometry method (reference value: 39.54%). In kind it is functional.
Series [2] concerns RKO. Briefly: Induction of apoptosis in human RKO cells assessed as early apoptotic cells at 0.5 uM measured after 24 hrs by PI/Annexin V staining based flow cytometry assay (reference value: 2.58%). In kind it is functional.
Series [3] has as its system RKO. The experiment in a line: Antiproliferative activity against human RKO cells assessed as cell viability measured after 72 hrs by MTS method. The format is functional, cell-based. The gist of the method: (§1)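 Log-phase cells plated at 5×10^3–6×10^3 per well for 24 h, then given graded compound concentrations in fresh medium for 72 h, five replicate wells. Medium replaced with medium containing 10% MTS, 30 min or more at 37 °C in dark; OD 490 nm read. IC50 by nonlinear regression; mean ± SD of at least three experiments.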

Series [4] relates to SW-620. Briefly: Induction of apoptosis in human SW-620 cells assessed as increase in Bax expression at 0.5 to 1 uM measured after 24 hrs by western blot assay. The following applies: dose 0.5-1 µM. In kind it is functional, cell-based. The gist of the method: (§2)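 RKO or SW620 cells at 4×10^5–5×10^5 per well treated with 0.5 and 1 µM for 24 h; lysed in SDS loading buffer, boiled, SDS-PAGE, PVDF transfer; probed with anti-Bax or anti-cleaved PARP (1:1000) overnight at 4 °C, HRP secondary, ECL detection; β-actin control.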

For series [5], the system named is RKO. The experiment in a line: Antiproliferative activity against human RKO cells assessed as inhibition of cell proliferation measured after 24 hrs by crystal violet staining based colony-formation assay. In kind it is functional. The following applies: dose 0.125-1 µM. The method in brief: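 RKO or SW620 cells plated at 1000 cells/well overnight, exposed to 0.125–1 µM for 24 h, then grown 10 days in fresh medium. Colonies fixed in methanol 15 min, stained with 0.1% crystal violet 30 min, photographed; colonies of more than 50 cells counted.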

In series [6] the test system is SW-620. The experiment in a line: Induction of cell cycle arrest in human SW-620 cells assessed as accumulation of cells in G2 phase at 0.5 uM measured after 24 hrs by PI staining based flow cytometry method (reference value: 13.83%). In kind it is functional.
For series [7], the system named is RKO. Briefly: Induction of apoptosis in human RKO cells assessed as increase in cleaved PARP levels at 0.5 to 1 uM measured after 24 hrs by western blot assay. In kind it is functional, cell-based. To be noted: dose 0.5-1 µM. The method in brief: as §2
In series [8] the test system is SGC-7901. The experiment in a line: Antiproliferative activity against human SGC-7901 cells assessed as cell viability measured after 72 hrs by MTS method. In kind it is functional, cell-based. The following applies: SGC-7901, 72 h. The gist of the method:
as §1

The test system of series [9] is RKO. The experiment in a line: Induction of cell cycle arrest in human RKO cells assessed as reduction in Cyclin B1 expression at 0.5 to 1 uM measured after 24 hrs by western blot assay. The format is functional, cell-based. The following applies: dose 0.5-1 µM. The gist of the method:
(§3)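 RKO or SW620 cells (4×10^5–5×10^5 per well) exposed to 0.5 or 1 μM or DMSO for 24 h. Lysed in SDS loading buffer, boiled, run on 8–15% SDS-PAGE and moved to PVDF. Blocked in 5% milk, probed overnight at 4 °C with anti-Cdc2 or anti-cyclin B1 (1:1000), β-actin as reference. HRP secondary and ECL detection. Done at least three times.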

Series [10] is described as follows: Toxicity against Athymic nude mouse xenografted with SW-620 cells assessed as toxicity in lung at 25 mg/kg per two days, po measured after 20 days by H and E staining method. To be noted: in vivo, 480 h, time 20 day. The format is organism-based. The gist of the method:
(§4)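 At the end of the 20-day oral SW620 xenograft study (25 mg/kg every 2 days, n = 6), heart, liver, spleen, lung and kidney were fixed in 4% paraformaldehyde and embedded in paraffin. 4 μm sections stained with Mayer hematoxylin 5 min and eosin-phloxine 2 min, then examined by light microscopy.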

Series [11] has as its system SW-620. The experiment in a line: Induction of apoptosis in human SW-620 cells assessed as late apoptotic cells at 1 uM measured after 24 hrs by PI/Annexin V staining based flow cytometry assay (reference value: 3.66%). In kind it is functional.
The test system of series [12] is SW-620. Briefly: Induction of apoptosis in human SW-620 cells assessed as increase in ROS levels at 0.5 uM measured after 24 hrs by DCFH-DA staining based flow cytometry method relative to control. The format is functional. The method in brief: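 Cells at 5×10^5 per well exposed to 0.25 or 0.5 µM for 24 h, then loaded with 5 µM DCFH-DA in serum-free medium 30 min at 37 °C; washed, harvested, read by flow cytometry (ex 488/em 525 nm). ROS given as ratio of treated to control; at least three experiments.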

In series [13] the test system is SW-620. The experiment in a line: Induction of cell cycle arrest in human SW-620 cells assessed as reduction in Cyclin B1 expression at 0.5 to 1 uM measured after 24 hrs by western blot assay. In kind it is functional, cell-based. To be noted: dose 0.5-1 µM. The gist of the method: as §3
Series [14] has as its system RKO. Briefly: Induction of apoptosis in human RKO cells assessed as necrotic cells at 1 uM measured after 24 hrs by PI/Annexin V staining based flow cytometry assay (reference value: 0.01%). The format is functional.
For series [15], the system named is SW-620. Briefly: Induction of apoptosis in human SW-620 cells assessed as early apoptotic cells at 1 uM measured after 24 hrs by PI/Annexin V staining based flow cytometry assay (reference value: 2.41%). In kind it is functional.
The test system of series [16] is RKO. The experiment in a line: Induction of cell cycle arrest in human RKO cells assessed as accumulation of cells in G2 phase at 1 uM measured after 24 hrs by PI staining based flow cytometry method (reference value: 10.79%). The format is functional.
For series [17], the system named is SW-620. The experiment in a line: Induction of apoptosis in human SW-620 cells assessed as necrotic cells at 1 uM measured after 24 hrs by PI/Annexin V staining based flow cytometry assay (reference value: 0.03%). In kind it is functional.
The subject of series [18] is RKO. The experiment in a line: Induction of apoptosis in human RKO cells assessed as early apoptotic cells at 1 uM measured after 24 hrs by PI/Annexin V staining based flow cytometry assay (reference value: 2.58%). The format is functional.
In series [19] the test system is SW-620. Briefly: Induction of apoptosis in human SW-620 cells assessed as early apoptotic cells at 0.5 uM measured after 24 hrs by PI/Annexin V staining based flow cytometry assay (reference value: 2.41%). The format is functional.
Series [20] concerns SW-620. The experiment in a line: Induction of apoptosis in human SW-620 cells assessed as viable cells at 1 uM measured after 24 hrs by PI/Annexin V staining based flow cytometry assay (reference value: 93.89%). In kind it is functional. To be noted: read-out: Activity.
The subject of series [21] is HUVEC. The experiment in a line: Cytotoxicity against human HUVEC cells assessed as inhibition of cell proliferation measured after 24 hrs by MTS assay. The format is cell-based. The gist of the method: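 HUVECs exposed to graded concentrations for 24 h; viability read by MTS assay; IC50 reported as mean ± SD.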
The test system of series [22] is RKO. Briefly: Induction of cell cycle arrest in human RKO cells assessed as accumulation of cells in G1 phase at 1 uM measured after 24 hrs by PI staining based flow cytometry method (reference value: 39.54%). The format is functional.
A short description of series [23]: Toxicity against Athymic nude mouse xenografted with SW-620 cells assessed as toxicity in spleen at 25 mg/kg per two days, po measured after 20 days by H and E staining method. In kind it is organism-based. The following applies: in vivo, 480 h, time 20 day. The method in brief:
as §4

Series [24] concerns SW-620. Briefly: Antitumour activity against human SW-620 cells xenografted in Athymic nude mouse assessed as decrease in tumour growth at 25 mg/kg per two days, po measured after 20 days. In kind it is functional. To be noted: time 20 day. Further details: scale not given: the % may be the effect or the level left. The method in brief:
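Nude mice inoculated s.c. in right armpit with 5×10^6 SW620 cells in 125 µL PBS; at about 100 mm³ randomized, n = 6. Dosed orally 25 mg/kg every 2 days for 20 days in DMSO:corn oil 1:9. Tumour volume (L×W²/2) and body weight measured every 2 days; inhibition from final tumour weight vs vehicle.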

Regarding `COc1ccc(S(=O)(=O)Nc2cccnc2-c2ccc(C#N)c(F)c2)cc1`, the Activity in [1] was 36.95%; in series [2], 24.47%; in [5], “Dose-Dependent Effect”; in series [6] it was 14.44%; in series [10] it was “Non-Toxic”; in series [11], 4.26%. The Activity was 0.17% in series [14]; 10.09% in [15]; 47.76% in series [16]; 0.09% in [17]; 36.65% in series [18]; 6.66% in series [19]. The Activity in series [22] is on record as 8.75%; in series [23] it was “Non-Toxic”; in series [24], 53.6%. Further, the IC50 was found to be 0.17 µM in [3], 0.617 µM in series [8] and 8.9 µM in series [21]. The result in series [4], in series [7], in [9] and in series [13] was Active. In addition, the “fold change (FC)” value in series [12] amounted to 1.5. Besides, the viability at 1 µM in series [20] is 87.3%.
`COc1ccc(S(=O)(=O)Nc2cccnc2Nc2ccc(O)cc2)cc1` [ABT-751]: the IC50 in [3] came to 0.633 µM; in series [8], 0.738 µM; in [21], 9.2 µM. The result in series [4], in series [7] and in [13] was Active. Besides, the Activity was found to be 4.322% in [11]; 0.1% in [14]; 8.35% in [15]; 52.8% in series [16]; 0.07% in series [17]; 10.16% in series [18]. The Activity in series [22] amounted to 0.98%; in series [24] it was 49.3%. Also, the “fold change (FC)” value in series [12] is reported as 1.8. Moreover, in series [20], the viability at 1 µM is 85.6%.
